Converted amounts (≈) assume the structure as drawn.
How the values were obtained:
[1] = test system: Bacillus spizizenii; test: Antibacterial activity against Bacillus subtilis ATCC 6633 after 24 to 48 hrs by agar well diffusion method; format: functional
Procedure, shortened: (§1)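 Mueller Hinton agar plates spread with bacteria (10⁶ cells/ml). Wells were filled with 50 µl of compound and incubated at 37 °C for 24–48 h. The inhibition zone diameter (mm) was measured with a transparent scale. Amoxicillin 5.0 mg/ml at 50 µl/well served as the positive control.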

[2] = test system: Escherichia coli; test: Antibacterial activity against Escherichia coli ATCC 25922 after 24 hrs by agar well diffusion method; format: functional; settings: ATCC 25922, 24 h
[3] = test system: Pseudomonas aeruginosa; test: Antibacterial activity against Pseudomonas aeruginosa ATCC 27853 after 24 hrs by agar well diffusion method; format: functional; settings: ATCC 27853, 24 h
[4] = test system: Staphylococcus aureus; test: Antibacterial activity against Staphylococcus aureus ATCC 25923 after 24 hrs by agar well diffusion method; format: functional; settings: ATCC 25923, 24 h
[5] = test system: Bacillus spizizenii; test: Antibacterial activity against Bacillus subtilis ATCC 6633 after 24 hrs by agar well diffusion method; format: functional; settings: ATCC 6633, 24 h
[6] = test system: Escherichia coli; test: Antibacterial activity against Escherichia coli ATCC 25922 after 24 to 48 hrs by agar well diffusion method; format: functional; procedure, shortened: as §1
[7] = test system: Pseudomonas aeruginosa; test: Antibacterial activity against Pseudomonas aeruginosa ATCC 27853 after 24 to 48 hrs by agar well diffusion method; format: functional; procedure, shortened: as §1
[8] = test system: Staphylococcus aureus; test: Antibacterial activity against Staphylococcus aureus ATCC 25923 after 24 to 48 hrs by agar well diffusion method; format: functional; procedure, shortened: as §1
[9] = test system: Bifidobacterium longum; test: Antibacterial activity against Bifidobacterium infantis after 24 hrs by agar well diffusion method; format: functional, Bifidobacterium longum subsp. infantis

Row | Compound | inhibition zone (IZ) [1] | MIC [2] | MIC [3] | MIC [4] | MIC [5] | inhibition zone (IZ) [6] | inhibition zone (IZ) [7] | inhibition zone (IZ) [8] | MIC [9]
1 | N#C/C(=C\c1cnc(Nc2ccc(Cl)cc2)nc1)c1nc2ccccc2s1 | 35 mm | 11.1 µg/mL (≈ 28.5 µM) | 11.1 µg/mL (≈ 28.5 µM) | 11.1 µg/mL (≈ 28.5 µM) | 20 µg/mL (≈ 51.3 µM) | 40 mm | 30 mm | 30 mm | 
2 | N#C/C(=C\c1cnc(N2CCOCC2)nc1)c1nc2ccccc2[nH]1 | 39 mm | 27.8 µg/mL (≈ 83.6 µM) | 27.8 µg/mL (≈ 83.6 µM) | 27.8 µg/mL (≈ 83.6 µM) | 27.8 µg/mL (≈ 83.6 µM) | 40 mm | 35 mm | 35 mm | 
3 | CC1(C)S[C@@H]2[C@H](NC(=O)[C@H](N)c3ccc(O)cc3)C(=O)N2[C@H]1C(=O)O [AMOXICILLIN] | 14 mm | 1.5 µg/mL (≈ 4.1 µM) | 1 µg/mL (≈ 2.74 µM) | 1.5 µg/mL (≈ 4.1 µM) | 1.5 µg/mL (≈ 4.1 µM) | 21 mm | 24 mm | 25 mm | 1.5 µg/mL (≈ 4.1 µM)
4 | N#C/C(=C\c1cnc(N2CCOCC2)nc1)c1nc2ccccc2s1 | 39 mm | 35.8 µg/mL (≈ 102 µM) | 35.8 µg/mL (≈ 102 µM) | 27.8 µg/mL (≈ 79.6 µM) | 50 µg/mL (≈ 143 µM) | 40 mm | 30 mm | 32 mm | 
5 | N#C/C(=C\c1cnc(NCc2ccccc2)nc1)c1nc2ccccc2s1 | 39 mm | 18.3 µg/mL (≈ 49.5 µM) | 18.3 µg/mL (≈ 49.5 µM) | 18.3 µg/mL (≈ 49.5 µM) | 18.3 µg/mL (≈ 49.5 µM) | 50 mm | 35 mm | 35 mm | 
